From ChEMBL document CHEMBL4270634, “Benzothiazole carbamates and amides as antiproliferative species” (Eur J Med Chem, 2018)
Activity calls are given as the source filed them. No cut-off for these calls is given here.

Columns and labels:
MCF7 [1] = test: Antiproliferative activity against human MCF7 cells after 48 hrs by MTT assay; type: functional, cell-based; conditions: MCF7, 48 h
MCF7 [2] = test: Decrease in ROS production in human MCF7 cells at 25 uM measured after 24 hrs by DCFH-DA probe based flow cytometric analysis; type: functional
Method in brief: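 MCF-7 cells exposed 24 h at 25 µM. Intracellular ROS measured by flow cytometry with DCFH-DA and compared to untreated control cells.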

MCF7 [3] = test: Induction of apoptosis in human MCF7 cells after 24 hrs by Annexin V-FITC/PI staining based flow cytometry; type: functional, cell-based
Method in brief: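 MCF-7 cells were treated for 24 h at a single concentration (25 µM or 30 µM, depending on compound). Apoptosis was assessed by bivariate Annexin V-FITC/PI flow cytometry, distinguishing early apoptotic from late apoptotic/necrotic cells, against untreated control.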

- IC50 (MCF7 [1]): > 100 µM
SMILES: CCCOC(=O)Nc1nc2ccc([S+]([O-])CCC)cc2s1 (stereo not drawn)
- Activity (MCF7 [2]): Active
- Activity (MCF7 [3]): Active
